From PubChem BioAssay
PostGolgi yeast – growth inhibition of a yeast mutant, post-Golgi transport screen; post-Golgi transport phenotypic cell assay; inhibition, % at 10 µM; 98,000 compounds, 0.9% hits;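 also: yeast cells grown in 1536-well plates; yeast grown about 18 h at 30C before absorbance read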
EphB4 ephrin blk – EphB4-ephrin-B2 interaction antagonism; P54760; EphB4 LBD / TNYL-RAW-Alexa532 peptide, fluorescence polarization; inhibition, % at 7 µM; 97,000 compounds, 0.15% hits; AID 720;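 active = inhibition above the screen-wide mean inhibition plus 3 SD, cut at about 15% in these data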;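 also: 0% = DMSO wells and 100% = excess unlabeled TNYL-RAW peptide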
E coli WT exp – E. coli BW25113 growth inhibition, expanded screen | OD600 absorbance | growth inhibition, % at 100 µM | 98,000 compounds, 0.15% hits;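 active = growth inhibition above about 50% at one test dose, limit read from the data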;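 also: growth measured after 20 h incubation at 37 °C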
PostGolgi ctrl – yeast control strain growth, post-Golgi counter-screen; 98,000 compounds, 5% hits; efflux-deficient yeast background strain, growth absorbance A615, 16 h; inhibition, % at 10 µM
tolC growth inh – growth inhibitors of E. coli BW25113 tolC mutant | OD615 | growth inhibition, % at 10 µM (by protocol) | 65,000 compounds, 2.2% hits;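 active = growth inhibition at or above a cutoff equal to the mean over every tested compound plus 3 SD, cut at about 60% in these data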;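 also: growth measured after 20 h incubation at 37 °C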
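Test system – E. coli BW25113 ΔtolC::kan, tolC deletion mutant strain · Detection – OD at 615 nm · Buffer or medium – LB with kanamycin 50 µg/mL · Times – 20 h compound exposure of bacteria at 37 °C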
* = called active by the depositor; nt = no result given. The list is not random: actives were taken first. Their share in the collection is about 6%. Rule as the data show it, unless noted: active = inhibition above about 30%; inactive = the rest.

SMILES | PostGolgi yeast | EphB4 ephrin blk | E coli WT exp | PostGolgi ctrl | tolC growth inh
Cc1ccc(S(=O)(=O)N2CCCC2C(=O)Nc2nc3ccccc3s2)cc1 (centres undefined) | -11 | -1 | 4 | 44* | 21
CC(C)CN(CC(C)C)S(=O)(=O)N1CCC(C(=O)NCCc2ccc(Cl)cc2)CC1 | -4 | 0 | -7 | 7 | nt
CC(C)c1ccccc1OCCCCCNCCO | 1 | 5 | 11 | 12 | -3
COc1cc2c3c(c1)C1(C(=O)N3C(C)(C)C=C2C)C(C#N)=C(N)Oc2cc(O)ccc21 (centres undefined) | 3 | -11 | 7 | 5 | 65*
CC(=O)c1cc(OC(=O)c2ccncc2)ccc1OC(=O)c1ccncc1 | 5 | 0 | -2 | 5 | -18
O=C(CN1CCN(Cc2ccc(F)cc2Cl)C1=O)NCCc1ccc(Cl)cc1 | 22 | -6 | -3 | 37* | nt
O=C1CC(c2ccccc2)Cc2nc(N3CCc4ccccc4C3)ncc21 (centres undefined) | 5 | 7 | -15 | 46* | nt
O=C(CCN1C(=O)C2C3C=CC(C3)C2C1=O)Nc1c(F)cccc1F (centres undefined) | 11 | 2 | -9 | 39* | -6
CCCc1c(C(=O)OCC)[nH]c2c1C(=O)CCC2 | 5 | -1 | 2 | 9 | 46
Cc1[nH]n(-c2ccc([N+](=O)[O-])cc2)c(=O)c1N=Nc1nc2ccccc2s1 | nt | -2 | nt | nt | nt
Oc1ccccc1-c1cc(-c2ccccc2)no1 | 3 | 4 | -3 | 43* | nt
COc1cccc(Cn2nnc(C(=O)Nc3cc(Cl)ccc3OC)c2N)c1 | -12 | 1 | -7 | 22 | 11
COC(=O)CSc1nc(N2CCCCC2)c2c(c1C#N)CCCC2 | -5 | -1 | -8 | 38* | 64*
CNC(=O)c1sccc1SCc1ccc(Cl)cc1Cl | -7 | -1 | 3 | 22 | nt
Oc1ccc(Cl)cc1-c1cc(-c2cccc(Br)c2)n[nH]1 | 7 | -5 | -8 | 54* | nt
COc1ccc(OC)c(NC(=O)CSc2ccccc2)c1 | 2 | -5 | 7 | 10 | 26
Oc1ccc(Cl)cc1C(C#Cc1ccccc1)N1CCOCC1 (centres undefined) | -2 | -1 | -3 | 20 | nt
C(=N\c1ncnc2sccc12)/NOCc1ccccc1 | 22 | 4 | -6 | 66* | nt
Cc1onc(-c2c(F)cccc2Cl)c1C(=O)NCC1COc2ccccc2O1 (centres undefined) | 5 | 6 | 4 | 37* | 29
CCC(C)(C)C1CCc2c(sc(NC(=O)c3ccoc3C)c2C(N)=O)C1 (centres undefined) | 13 | -2 | -1 | -11 | nt
CC1CCN(C(=O)CSc2ccc3nnc(-c4ccccc4)n3n2)CC1 | nt | nt | nt | nt | -5
Cc1ccc(Cl)cc1N1CCN(Cc2nnnn2C2CCCCC2)CC1 | 5 | 1 | -22 | 58* | 37
CCOc1cccc(-c2nc3cc(C)ccc3o2)c1 | -15 | 4 | 0 | 12 | 100*
COC(=O)C1=C(C)NC(=O)NC1c1cccc(OC)c1OCc1ccccc1 (centres undefined) | 6 | 6 | -4 | 15 | nt
CCCn1c2c(c(O)c(C(=O)Nc3ncccc3C)c1=O)CCCC2 | -2 | -9 | 1 | 43* | 50
SMILES | PostGolgi yeast | EphB4 ephrin blk | E coli WT exp | PostGolgi ctrl | tolC growth inh
COc1ccc(-c2[nH]ncc2-c2cnn(-c3ccccc3)c2)c(O)c1 | 17 | -4 | 1 | 15 | 93*
O=C(CSc1nc2ccccc2[nH]1)N1CCN(c2ccc(F)cc2)CC1 | -4 | 5 | 0 | -1 | 20
O=C(CSc1nc2ccccc2c(=O)n1NC(=O)Cc1ccccc1)NCc1ccccc1Cl | 12 | -5 | -14 | 7 | nt
Cc1ccc(NC(=O)c2ccc(-c3nn(C)c(=O)c4ccccc34)cc2)cc1 | 3 | -4 | -3 | -3 | nt
N#C/C(=N\Nc1ccccc1Cl)C(=O)c1ccccc1 | -3 | 2 | -3 | 48* | nt
O=C(c1cc(Cl)c(=O)n(Cc2ccc(Cl)cc2)c1)N1CCOCC1 | 4 | 3 | -5 | 8 | nt
Cc1nn(Cc2ccc(Cl)cc2Cl)c(C)c1NC(=O)NC12CC3CC(CC(C3)C1)C2 | 17 | 7 | 7 | 16 | nt
C=C(C)COc1ccc(-c2[nH]ncc2-c2ccccc2)c(O)c1 | 45* | -4 | 26 | 62* | nt
Cc1cc2c(n1-c1ccc(Cl)cc1)CC(C)(C)CC2=O | 4 | -5 | 3 | 36* | nt
c1ccc(-c2nc(-n3ccnc3)nc(-n3ccnc3)n2)cc1 | 4 | nt | -6 | 11 | 39
O=C1CC(C(=O)Nc2cccc3ccccc23)C2(CCCC2)O1 (centres undefined) | -2 | -4 | -2 | 1 | nt
CCn1c(C(=O)OC)cc2c1ccn2-c1ccc(F)cc1 | 12 | -1 | 4 | 1 | 96*
Oc1ccccc1-c1cc(-c2ccccc2Cl)[nH]n1 | -3 | -4 | 4 | 75* | 100*
CCOC(=O)c1ccc2c(c1)nc(COc1ccc(OC)cc1)n2CC | -12 | -1 | -9 | 0 | nt
Nn1c(COc2ccccc2)nc2ccccc2c1=O | 18 | -1 | 3 | 4 | -16
COc1nc(-c2ccncc2)nc2ccccc12 | 4 | -2 | 3 | 10 | nt
CCCCCCOc1ccc(-c2ccc(C#N)cn2)cc1 | -4 | 10 | -5 | 20 | nt
Oc1c(CN2CCCCC2)cc(COCc2ccccc2)c2cccnc12 | -3 | 20* | 30 | 0 | 100*
CCC(C)c1ccc(OCCCCN2CCOCC2)cc1 (centres undefined) | 70* | 6 | 5 | 23 | nt
O=C(CCSc1nnc2scc(-c3ccccc3)n12)NCc1ccc2c(c1)OCO2 | 8 | 0 | 3 | -2 | 31
COc1cccc(C(=O)OCC(=O)Nc2ccccc2N2CCOCC2)c1 | 4 | 6 | 2 | 38* | 24
CCCn1c(SCc2ccccc2)nc2c1c(=O)[nH]c(=O)n2C | -3 | nt | -16 | 50* | 10
O=C(Nc1ccc2c(c1)OCO2)C1CCN(Cc2cnn(-c3ccccc3)c2-n2cccc2)CC1 | 1 | -2 | -3 | 4 | 19
Cc1ccc(S(=O)(=O)N2CCN(CC(=O)NC3CCCc4ccccc43)CC2)c(C)c1 (centres undefined) | 0 | -2 | -12 | 33* | nt
CCn1cc(C(=O)Nc2ccc(NC(=O)c3ccco3)cc2)c(=O)c2ccc(C)nc21 | nt | nt | nt | nt | -3
C=C(C)C1Cc2c(C)nn(-c3cc(C)c4ccccc4n3)c2C1 (centres undefined) | nt | 0 | nt | nt | nt
CCn1cc(C(=O)O)c(=O)c2ccc(C)nc21 | nt | nt | nt | nt | 19
CCCCN1C(=O)c2ccc(C(=O)NC3=NCCS3)cc2C1=O | -5 | 1 | -3 | 25 | 4
CCOP(=O)(OCC)c1nc(-c2ccc(C)cc2)oc1N1CCOCC1 | nt | 8 | nt | nt | nt
